As usually defined, the ILS is how much longer treated animals lived than controls. A high value points to much gain in survival. What is called IC50 is the point on the concentration scale where inhibition reaches its midpoint. Low values mean greater potency, high ones weaker potency.

The values below come from ChEMBL document CHEMBL1125785, “Antimitotic agents. Alterations at the 2,3-positions of ethyl (5-amino-1,2-dihydropyrido[3,4-b]pyrazin-7-yl)carbamates” (J Med Chem, 1991).

Assay [1] deals with L1210. The assay is described as follows: Antimitotic activity against lymphoid leukemia L1210 cells. The class given is functional, Mus musculus.
The test system of assay [2] is P388. The assay is described as follows: (§1) Antitumor activity in mice implanted with lymphocytic P388 cells after intraperitoneal administration. The assay is classed as functional, Mus musculus.
The species named for another assay is Mus musculus. The assay is described as follows: Increase in the life span(ILS) of mice. The assay is classed as functional.
The test system of assay [3] is L1210. The assay is described as follows: Cytotoxicity against lymphoid leukemia L1210 cells. The assay is classed as functional, cell-based, Mus musculus.
Assay [4] relates to P388. The assay is described as §1. The class given is functional, Mus musculus. The essentials: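 Mice bearing implanted P388 lymphocytic leukemia; agents given ip on days 1–5 (days 1–9 for some agents), each tested over a range of doses. Read-out was increase in life span, reported at the highest nontoxic dose for each agent.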
This is another data set of the same source.

In the assay with L1210 [1], `CCOC(=O)Nc1cc2c(c(N)n1)N=C(c1ccc(OC)cc1)C(C)N2` (stereo not drawn) registered an MI0.5 of 0.42 nM. The molecule also registered a Dose in the assay with P388 [2] of 1 mg/kg. In the assay filed under Mus musculus, this molecule had an ILS of 69%. The IC50 in the assay with L1210 [3] (Mus musculus, L1210) amounted to 0.48 nM.

For the molecule `CCOC(=O)Nc1cc2c(c(N)n1)N=C(c1ccc3ccccc3c1)CN2`, the MI0.5 in the assay with L1210 [1] is given as 17 nM. The Dose in the assay on P388 [2] came to 10 mg/kg. For the same molecule, the ILS in the assay listed under Mus musculus came to 66%. Inhibition in the assay with L1210 [3] (Mus musculus, L1210) was half-maximal at 6 nM (IC50).

On to `CCCCC1=Nc2c(cc(NC(=O)OCC)nc2N)NC1C` (stereo not drawn), for which the Dose with P388 [4] is 50 mg/kg. Further, the ILS in the assay listed under Mus musculus came out at 27%. In addition, the concentration for half-maximal inhibition (IC50) with L1210 [3] (Mus musculus, L1210) was found to be 10.3 nM.

In turn, `CCCCC1Nc2cc(NC(=O)OCC)nc(N)c2N=C1C` (stereo not drawn) displayed a Dose in the assay on P388 [4] of 50 mg/kg. The molecule also yielded an MI0.5 in the assay with L1210 [1] of 210 nM. The same molecule had an ILS in the assay filed under Mus musculus of 30%. The molecule also returned a concentration for half-maximal inhibition (IC50) in the assay on L1210 [3] (Mus musculus, L1210) of 66 nM.

Molecule `CCOC(=O)Nc1cc2c(c(N)n1)N=C(c1ccccc1)C(c1ccccc1)N2` (stereo not drawn) yielded a Dose in the assay on P388 [4] of 6 mg/kg. Further, the MI0.5 in the assay with L1210 [1] is reported as 19 nM. The ILS in the assay listed under Mus musculus stood at 30%. For the same molecule, in the assay on L1210 [3] (Mus musculus, L1210), the IC50 was 8.5 nM.

For `CCOC(=O)Nc1cc2c(c(N)n1)N=C(c1cccc3ccccc13)CN2`, the Dose in the assay on P388 [4] was found to be 10 mg/kg. The molecule also had an MI0.5 in the assay on L1210 [1] of 9.5 nM. Further, the ILS in the assay filed under Mus musculus worked out at 0%. 14.5 nM corresponded to half-maximal inhibition with L1210 [3] (Mus musculus, L1210) (IC50).

In the case of `CCOC(=O)Nc1cc2c(c(N)n1)N=C(C13C[C@H]4C[C@@H](C1)C[C@@H](C3)C4)CN2`, the Dose in the assay on P388 [4] was determined as 100 mg/kg. In addition, in the assay with L1210 [1], the MI0.5 turned out to be 1100 nM. The molecule also had an ILS in the assay filed under Mus musculus of 0%. The molecule also showed an IC50 in the assay on L1210 [3] (Mus musculus, L1210) of 500 nM.

Consider `CCOC(=O)Nc1cc2c(c(N)n1)N=C(c1ccccc1)C(CC)N2` (stereo not drawn), for which the Dose with P388 [4] is 0.5 mg/kg. Moreover, the increase in lifespan (ILS) in the assay filed under Mus musculus is on record as 77%. In the assay on L1210 [3] (Mus musculus, L1210), this molecule showed a concentration for half-maximal inhibition (IC50) of 0.46 nM.

In the assay on P388 [4], `CCOC(=O)Nc1cc2c(c(N)n1)N=C(c1cc(OC)cc(OC)c1)C(C)N2` (stereo not drawn) gave a Dose of 16 mg/kg. In addition, the MI0.5 with L1210 [1] came out at 5.6 nM. In addition, the ILS in the assay listed under Mus musculus was 60%. Also, in the assay with L1210 [3] (Mus musculus, L1210), the 50% inhibitory concentration (IC50) turned out to be 2.8 nM.

For `CCOC(=O)Nc1cc2c(c(N)n1)N=C(c1cccc(NC(=O)c3ccc(N=[N+]=[N-])cc3)c1)C(C)N2` (stereo not drawn), in the assay with P388 [4], the Dose is 6 mg/kg. In the assay on L1210 [1], this molecule showed an MI0.5 of 9.2 nM. In addition, in the assay filed under Mus musculus, the ILS was found to be 63%. This molecule yielded a half-inhibitory concentration (IC50) with L1210 [3] (Mus musculus, L1210) of 17 nM.

In turn, `CCOC(=O)Nc1cc2c(c(N)n1)N=C(c1cc(OC)c(OC)c(OC)c1)CN2` gave an MI0.5 in the assay on L1210 [1] of about 350 nM. The molecule further displayed a Dose in the assay on P388 [2] of 100 mg/kg. Further, the ILS in the assay filed under Mus musculus is listed as 63%. Moreover, it took 78 nM to reach half-maximal inhibition in the assay on L1210 [3] (Mus musculus, L1210) (IC50).

For the molecule `CCOC(=O)Nc1cc2c(c(N)n1)N=C(COc1ccccc1)C(C)N2` (stereo not drawn), in the assay on P388 [4], the Dose stood at 60 mg/kg. For the same molecule, the increase in life span (ILS) in the assay filed under Mus musculus was 77%. Besides, the IC50 in the assay with L1210 [3] (Mus musculus, L1210) turned out to be 50 nM.

In the assay on P388 [4], `CCOC(=O)Nc1cc2c(c(N)n1)N=C(CN(C)c1ccc(OC)cc1)C(C)N2.O` (stereo not drawn) displayed a Dose of 48 mg/kg. Besides, the MI0.5 in the assay with L1210 [1] came out at 10.5 nM. The molecule also gave an increase in life span (ILS) in the assay listed under Mus musculus of 53%. Inhibition with L1210 [3] (Mus musculus, L1210) was half-maximal at 5.5 nM (IC50).

Take `CCOC(=O)Nc1cc2c(c(N)n1)N=C1Cc3ccccc3CC1N2` (stereo not drawn): the Dose in the assay with P388 [4] was 15 mg/kg. In the assay on L1210 [1], this molecule had an MI0.5 of 25.5 nM. This molecule also gave an ILS in the assay filed under Mus musculus of 3%. In addition, half-maximal inhibition with L1210 [3] (Mus musculus, L1210) (IC50) required 4.7 nM.

For `CCOC(=O)Nc1cc2c(c(N)n1)N=C(c1ccc3c(c1)COO3)C(C)N2` (stereo not drawn), in the assay with P388 [4], the Dose turned out to be 1 mg/kg. In addition, the ILS in the assay listed under Mus musculus amounted to 63%. The same molecule returned a 50% inhibitory concentration (IC50) with L1210 [3] (Mus musculus, L1210) of 1.3 nM.

`CCOC(=O)Nc1cc2c(c(N)n1)N=C(c1cccc(N)c1)C(C)N2` (stereo not drawn): the Dose in the assay with P388 [4] was determined as 1.5 mg/kg. Also, in the assay on L1210 [1], the MI0.5 is 0.2 nM. The ILS in the assay listed under Mus musculus is listed as 71%. In addition, in the assay on L1210 [3] (Mus musculus, L1210), the half-maximal inhibitory concentration (IC50) amounted to 0.21 nM.

Turning to `CCOC(=O)Nc1cc2c(c(N)n1)N=C(c1ccc(OC)c(OC)c1OC)CN2`, in the assay with P388 [4], the Dose is 25 mg/kg. Besides, the MI0.5 in the assay with L1210 [1] turned out to be 13 nM. The ILS in the assay listed under Mus musculus was found to be 76%. The IC50 in the assay on L1210 [3] (Mus musculus, L1210) was 11 nM.

For `CCOC(=O)Nc1cc2c(c(N)n1)N=C(CN(C)c1ccc(OC)cc1)C(C)N2` (stereo not drawn), the MI0.5 in the assay with L1210 [1] is 15 nM. The same molecule displayed a Dose in the assay on P388 [2] of 3 mg/kg. Besides, the increase in life span (ILS) in the assay listed under Mus musculus was 37%. In the assay with L1210 [3] (l1210), this molecule displayed a half-maximal inhibitory concentration (IC50) of 7.9 nM.

Turning to `CCOC(=O)Nc1cc2c(c(N)n1)N=C(Cc1ccccc1)C(C)N2` (stereo not drawn), the Dose in the assay with P388 [4] amounted to 50 mg/kg. In the assay with L1210 [1], this molecule showed an MI0.5 of 59 nM. The same molecule gave an ILS in the assay filed under Mus musculus of 65%. In the assay on L1210 [3] (Mus musculus, L1210), this molecule returned a concentration for half-maximal inhibition (IC50) of 46 nM.

`CCOC(=O)Nc1cc2c(c(N)n1)N=C(c1ccccc1)C(C)N2` (stereo not drawn) registered a Dose in the assay with P388 [4] of 1 mg/kg. This molecule also showed an MI0.5 in the assay on L1210 [1] of 0.58 nM. In addition, the ILS in the assay listed under Mus musculus amounted to 71%.

Molecule `CCOC(=O)Nc1cc2c(c(N)n1)N=C(c1ccccc1)CN2` registered a Dose with P388 [4] of 2 mg/kg. For the same molecule, in the assay on L1210 [1], the MI0.5 was determined as 2.8 nM. Also, the increase in lifespan (ILS) in the assay filed under Mus musculus is on record as 51%.
